Results as given in ChEMBL document CHEMBL1123964, “Potent, long-acting luteinizing hormone-releasing hormone antagonists containing new synthetic amino acids: N,N'-dialkyl-D-homoarginines” (J Med Chem, 1988).
Square brackets hold non-standard residues; d marks the D form. Peptide text beside a SMILES is read from it. dPhe(4-Cl) = N[C@H](Cc1ccc(Cl)cc1)C(=O)O; dPhe(4-F) = N[C@H](Cc1ccc(F)cc1)C(=O)O; d2Nal = N[C@H](Cc1ccc2ccccc2c1)C(=O)O

Tests used:
[1] = molecular target: T1, Gonadotropin-releasing hormone receptor (Rattus norvegicus) (UniProt P30969); assay: Antiovulatory activity on diestrus II following administration as a solution in corn oil (24h earlier) in rat.; format: functional, organism-based
T1 sequence (whole entry): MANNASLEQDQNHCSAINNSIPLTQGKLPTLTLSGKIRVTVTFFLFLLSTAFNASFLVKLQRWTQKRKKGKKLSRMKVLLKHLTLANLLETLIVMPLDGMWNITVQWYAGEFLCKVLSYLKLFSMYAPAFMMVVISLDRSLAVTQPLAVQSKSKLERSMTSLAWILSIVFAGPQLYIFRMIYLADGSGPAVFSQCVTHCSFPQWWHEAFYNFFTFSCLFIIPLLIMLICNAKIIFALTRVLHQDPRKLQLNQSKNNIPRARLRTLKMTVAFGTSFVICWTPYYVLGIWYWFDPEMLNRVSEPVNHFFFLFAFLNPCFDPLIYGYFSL
Outline: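 Female rats with at least two normal 4-day cycles before the test cycle were selected. They received the analogue sc in corn oil at noon on diestrus II, 24 h before the proestrus dosing time. On the morning of expected estrus the oviducts were examined under a dissecting microscope, and freshly ovulated eggs were counted. ED50 was taken from percent ovulating versus log-dose, with 10 rats per dose group and usually three or more dose groups.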

[2] = molecular target: T1, Gonadotropin-releasing hormone receptor (Rattus norvegicus); assay: Antiovulatory activity on proestrus was measured by administering as a solution in 50% propylene glycol / 0.9% saline in rat; format: functional
[3] = molecular target: T1, Gonadotropin-releasing hormone receptor (Rattus norvegicus); assay: Antiovulatory activity on proestrus following administration of solution in corn oil in rat.; format: functional, organism-based
Outline: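 Rats with at least two normal 4-day cycles were used. They were injected sc with the analogue in corn oil at noon on proestrus, about 2 h before the preovulatory LH-RH surge. Oviducts were removed on the morning of expected estrus and checked microscopically for fresh eggs, which were counted. ED50 came from percent of females ovulating plotted against log-dose, with 10 animals per dose group.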

Molecule CCNC(=NCCCC[C@@H](NC(=O)[C@H](Cc1ccc(O)cc1)NC(=O)[C@H](CO)NC(=O)[C@@H](Cc1c[nH]c2ccccc12)NC(=O)[C@@H](Cc1ccc(Cl)cc1)NC(=O)[C@@H](Cc1ccc2ccccc2c1)NC(C)=O)C(=O)N[C@@H](CC(C)C)C(=O)N[C@@H](CCCN=C(N)N)C(=O)N1CCC[C@H]1C(=O)NCC(N)=O)NCC has an ED50 (ug injection-1) [1] of 2.5, an ED50 (ug injection-1) [2] of 2 and an ED50 (ug injection-1) [3] of 1.

Work on CCCNC(=NCCCC[C@@H](NC(=O)[C@H](Cc1ccc(O)cc1)NC(=O)[C@H](CO)NC(=O)[C@@H](Cc1c[nH]c2ccccc12)NC(=O)[C@@H](Cc1ccc(Cl)cc1)NC(=O)[C@@H](Cc1ccc(Cl)cc1)NC(C)=O)C(=O)N[C@@H](CC(C)C)C(=O)N[C@@H](CCCN=C(N)N)C(=O)N1CCC[C@H]1C(=O)NCC(N)=O)NCCC yielded an ED50 (ug injection-1) [1] of 16, an ED50 (ug injection-1) [2] of 2.6 and an ED50 (ug injection-1) [3] of 2.3.

Molecule CCNC(=NCCCC[C@@H](NC(=O)[C@H](Cc1ccc(O)cc1)NC(=O)[C@H](CO)NC(=O)[C@@H](Cc1c[nH]c2ccccc12)NC(=O)[C@@H](Cc1ccc(Cl)cc1)NC(=O)[C@@H](Cc1ccc(Cl)cc1)NC(C)=O)C(=O)N[C@@H](CC(C)C)C(=O)N[C@@H](CCCN=C(N)N)C(=O)N1CCC[C@H]1C(=O)NCC(N)=O)NCC has an ED50 (ug injection-1) [1] of 16, an ED50 (ug injection-1) [2] of 2 and an ED50 (ug injection-1) [3] of 2.4.

CCCNC(=NCCCC[C@@H](NC(=O)[C@H](Cc1ccc(O)cc1)NC(=O)[C@H](CO)NC(=O)[C@@H](Cc1c[nH]c2ccccc12)NC(=O)[C@@H](Cc1ccc(F)cc1)NC(=O)[C@@H](Cc1ccc2ccccc2c1)NC(C)=O)C(=O)N[C@@H](CC(C)C)C(=O)N[C@@H](CCCN=C(N)N)C(=O)N1CCC[C@H]1C(=O)NCC(N)=O)NCCC showed an ED50 (ug injection-1) [1] of 12, an ED50 (ug injection-1) [2] of 2.4 and an ED50 (ug injection-1) [3] of 4.7.

For CC(=O)N[C@H](Cc1ccc2ccccc2c1)C(=O)N[C@H](Cc1ccc(Cl)cc1)C(=O)N[C@H](Cc1cccnc1)C(=O)N[C@@H](CO)C(=O)N[C@@H](Cc1ccc(O)cc1)C(=O)N[C@H](CCCN=C(N)N)C(=O)N[C@@H](CC(C)C)C(=O)N[C@@H](CCCN=C(N)N)C(=O)N1CCC[C@H]1C(=O)N[C@H](C)C(N)=O, the ED50 (ug injection-1) [2] was 0.5 and the ED50 (ug injection-1) [3] was 0.3.

Molecule CC(=O)N1CCC[C@H]1C(=O)N[C@H](Cc1ccc(F)cc1)C(=O)N[C@H](Cc1ccc2ccccc2c1)C(=O)N[C@@H](CO)C(=O)NC(Cc1ccc(O)cc1)C(=O)N[C@@H](Cc1ccc2ccccc2c1)C(=O)N[C@@H](CC(C)C)C(=O)N[C@@H](CCCN=C(N)N)C(=O)N1CCC[C@H]1C(=O)NCC(N)=O (stereo in doubt) has an ED50 (ug injection-1) [1] of 140, an ED50 (ug injection-1) [2] of 2.2 and an ED50 (ug injection-1) [3] of 3.3.

In the case of CNC(=NCCCC[C@@H](NC(=O)[C@H](Cc1ccc(O)cc1)NC(=O)[C@H](CO)NC(=O)[C@@H](Cc1c[nH]c2ccccc12)NC(=O)[C@@H](Cc1ccc(F)cc1)NC(=O)[C@@H](Cc1ccc2ccccc2c1)NC(C)=O)C(=O)N[C@@H](CC(C)C)C(=O)N[C@@H](CCCN=C(N)N)C(=O)N1CCC[C@H]1C(=O)NCC(N)=O)NC, the ED50 (ug injection-1) [1] is reported as 5, the ED50 (ug injection-1) [2] is reported as 1.7 and the ED50 (ug injection-1) [3] is reported as 0.8.

In the case of CC(=O)N[C@H](Cc1ccc(Cl)cc1)C(=O)N[C@H](Cc1ccc(Cl)cc1)C(=O)N[C@H](Cc1c[nH]c2ccccc12)C(=O)N[C@@H](CO)C(=O)N[C@@H](Cc1ccc(O)cc1)C(=O)N[C@H](CCCN=C(N)N)C(=O)N[C@@H](CC(C)C)C(=O)N[C@@H](CCCN=C(N)N)C(=O)N1CCC[C@H]1C(=O)N[C@H](C)C(N)=O (Ac-[dPhe(4-Cl)][dPhe(4-Cl)][dW]SY[dR]LRP[dA]-NH2), the ED50 (ug injection-1) [1] is reported as 5, the ED50 (ug injection-1) [2] is reported as 1.7 and the ED50 (ug injection-1) [3] is reported as 1.2.

Molecule CCNC(=NCCCC[C@@H](NC(=O)[C@H](Cc1ccc(O)cc1)NC(=O)[C@H](CO)NC(=O)[C@@H](Cc1c[nH]c2ccccc12)NC(=O)[C@@H](Cc1ccc(Cl)cc1)NC(=O)[C@@H](Cc1ccc(Cl)cc1)NC(C)=O)C(=O)N[C@@H](CC(C)C)C(=O)NC(CCCN=C(N)N)C(=O)N1CCC[C@H]1C(=O)N[C@H](C)C(N)=O)NCC (stereo not given in full) has an ED50 (ug injection-1) [1] of 3.3, an ED50 (ug injection-1) [2] of 1.7 and an ED50 (ug injection-1) [3] of 1.6.

Molecule CNC(=NCCCC[C@@H](NC(=O)[C@H](Cc1ccc(O)cc1)NC(=O)[C@H](CO)NC(=O)[C@@H](Cc1c[nH]c2ccccc12)NC(=O)[C@@H](Cc1ccc(Cl)cc1)NC(=O)[C@@H](Cc1ccc(Cl)cc1)NC(C)=O)C(=O)N[C@@H](CC(C)C)C(=O)N[C@@H](CCCN=C(N)N)C(=O)N1CCC[C@H]1C(=O)N[C@H](C)C(N)=O)NC has an ED50 (ug injection-1) [1] of 5.6, an ED50 (ug injection-1) [2] of 1.6 and an ED50 (ug injection-1) [3] of 1.

CC(=O)N[C@H](Cc1ccc(Cl)cc1)C(=O)N[C@H](Cc1ccc(Cl)cc1)C(=O)N[C@H](Cc1c[nH]c2ccccc12)C(=O)N[C@@H](CO)C(=O)N[C@@H](Cc1ccc(O)cc1)C(=O)N[C@H](CCCCN=C(N)N)C(=O)N[C@@H](CC(C)C)C(=O)N[C@@H](CCCN=C(N)N)C(=O)N1CCC[C@H]1C(=O)N[C@H](C)C(N)=O was tested, and the ED50 (ug injection-1) [1] was < 8, the ED50 (ug injection-1) [2] was 1.3 and the ED50 (ug injection-1) [3] was 2.

Work on CCNC(=NCCCC[C@@H](NC(=O)[C@H](Cc1ccc(O)cc1)NC(=O)[C@H](CO)NC(=O)[C@@H](Cc1c[nH]c2ccccc12)NC(=O)[C@@H](Cc1ccc(Cl)cc1)NC(=O)[C@@H](Cc1c[nH]c2ccccc12)NC(C)=O)C(=O)N[C@@H](CC(C)C)C(=O)N[C@@H](CCCN=C(N)N)C(=O)N1CCC[C@H]1C(=O)NCC(N)=O)NCC yielded an ED50 (ug injection-1) [3] of 3.4.

In the case of CCNC(=NCCCC[C@@H](NC(=O)[C@H](Cc1ccc(O)cc1)NC(=O)[C@H](CO)NC(=O)[C@@H](Cc1c[nH]c2ccccc12)NC(=O)[C@@H](Cc1ccc(F)cc1)NC(=O)[C@@H](Cc1ccc2ccccc2c1)NC(C)=O)C(=O)N[C@@H](CC(C)C)C(=O)N[C@@H](CCCN=C(N)N)C(=O)N1CCC[C@H]1C(=O)NCC(N)=O)NCC, the ED50 (ug injection-1) [1] is reported as 3.5, the ED50 (ug injection-1) [2] is reported as 1.6 and the ED50 (ug injection-1) [3] is reported as 1.4.

CCNC(=NCCCC[C@@H](NC(=O)[C@H](Cc1ccc(O)cc1)NC(=O)[C@H](CO)NC(=O)[C@@H](Cc1c[nH]c2ccccc12)NC(=O)[C@@H](Cc1ccc(Cl)cc1)NC(=O)[C@@H](Cc1ccc2ccccc2c1)NC(C)=O)C(=O)N[C@@H](CC(C)C)C(=O)N[C@@H](CCCN=C(N)N)C(=O)N1CCC[C@H]1C(=O)N[C@H](C)C(N)=O)NCC (stereo in doubt) showed an ED50 (ug injection-1) [1] of 2.5, an ED50 (ug injection-1) [2] of 0.7 and an ED50 (ug injection-1) [3] of 0.5.

For CCCNC(=NCCCC[C@@H](NC(=O)[C@H](Cc1ccc(O)cc1)NC(=O)[C@H](CO)NC(=O)[C@@H](Cc1c[nH]c2ccccc12)NC(=O)[C@@H](Cc1ccc(Cl)cc1)NC(=O)[C@@H](Cc1ccc(Cl)cc1)NC(C)=O)C(=O)N[C@@H](CC(C)C)C(=O)N[C@@H](CCCN=C(N)N)C(=O)N1CCC[C@H]1C(=O)N[C@H](C)C(N)=O)NCCC, the ED50 (ug injection-1) [1] was 14, the ED50 (ug injection-1) [2] was 2.6 and the ED50 (ug injection-1) [3] was 2.

CC(=O)N[C@H](Cc1ccc2ccccc2c1)C(=O)N[C@H](Cc1ccc(F)cc1)C(=O)N[C@H](Cc1c[nH]c2ccccc12)C(=O)N[C@@H](CO)C(=O)N[C@@H](Cc1ccc(O)cc1)C(=O)N[C@H](CCCN=C(N)N)C(=O)N[C@@H](CC(C)C)C(=O)N[C@@H](CCCN=C(N)N)C(=O)N1CCC[C@H]1C(=O)NCC(N)=O (Ac-[d2Nal][dPhe(4-F)][dW]SY[dR]LRPG-NH2) was tested, and the ED50 (ug injection-1) [1] was 9, the ED50 (ug injection-1) [2] was 2.4 and the ED50 (ug injection-1) [3] was 1.1.
